The text below walks through data of ChEMBL document CHEMBL1138081, “New furan side tetracyclic allopsoralen derivatives: synthesis and photobiological evaluation” (J Med Chem, 2006).

Data set [1] is filed under the species Cavia porcellus. The experiment in a line: Phototoxicity in albino Dunkin-Hartley guinea pig skin assessed as formation of erythema at 0.14 umol/cm2. The data set is classed as organism-based, Zone of skin. The settings on record: in vivo, topical_or_ocular. In a few lines:
(§1)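 Depilated albino outbred Dunkin-Hartley guinea pigs received the compound as an ethanol solution applied topically to the skin. Animals were kept 45 min in the dark, then the treated skin was irradiated with 20 kJ m-2 UVA. Erythema was scored after 48 h.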

Data set [2] deals with HL-60. The experiment in a line: Antiproliferative activity against HL60 cells in presence of 0.789 J/cm2 UVA light. The class given is functional, cell-based. Particulars: Homo sapiens, HL-60, light or radiation study; call rule not given here. An outline of the steps: (§2)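 HL-60 cells (10^5 per well) were grown in RPMI 1640 with 15% heat-inactivated FCS and antibiotics at 37 °C in 5% CO2. After 24 h, compound was added in complete medium. For the irradiated arm, cells were kept 1 h in the dark, then given 0.789 J cm-2 UVA (365 nm lamps). Cells were incubated a further 24 h and viability read by trypan blue. IC50 is the concentration giving 50% fewer cells than control.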

The subject of data set [3] is HeLa. The experiment in a line: Antiproliferative activity against HeLa cells in presence of 0.789 J/cm2 UVA light. The data set is classed as functional, cell-based. The settings on record: Homo sapiens, light or radiation study. In a few lines:
(§3)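 HeLa cells (10^5 per well) were grown in F-12 with 10% heat-inactivated FCS at 37 °C in 5% CO2. After 24 h, medium was swapped for phenol-red-free DMEM with compound. For UVA, cells were irradiated after 1 h at 0.789 J cm-2 (365 nm), then the drug medium was replaced with complete F-12 for 24 h. In the dark arm, cells stayed 24 h with compound in complete F-12. IC50 is the concentration giving 50% fewer cells than control.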

The subject of data set [4] is HL-60. Put plainly: Antiproliferative activity against HL60 cells in dark. The class given is functional, cell-based. The settings on record: Homo sapiens. In a few lines: as §2
The subject of data set [5] is HeLa. Put plainly: Antiproliferative activity against HeLa cells in dark. Particulars: Homo sapiens. The data set is classed as functional, cell-based. An outline of the steps: as §3
Data set [6] deals with Cavia porcellus. The experiment in a line: Phototoxicity in albino Dunkin-Hartley guinea pig skin assessed as formation of erythema with edema at 0.046 umol/cm2. Particulars: in vivo, topical_or_ocular. The class given is organism-based, Zone of skin. In a few lines:
as §1

In data set [7] the target is DNA topoisomerase II (Homo sapiens) (UniProt P11388+Q02880). The experiment in a line: Inhibition of topoisomerase 2 by ATP-dependent decatenation of kinetoplast DNA. The data set is classed as protein assay. In a few lines:
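Human topoisomerase II (1 U) was incubated with 0.15 µg kinetoplast DNA and compound (1, 2, 4, 8 µM) in 20 µL for 1 h at 37 °C. The reaction was stopped with stop buffer plus proteinase K 50 µg/mL for 30 min at 37 °C. Decatenation was read on a 1% agarose gel with ethidium bromide 0.5 µg/mL in TAE, pH 8.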

For data set [8], the species on record is Cavia porcellus. The experiment in a line: Phototoxicity in albino Dunkin-Hartley guinea pig skin assessed as formation of erythema at […]. The data set is classed as organism-based, Zone of skin. Particulars: in vivo, topical_or_ocular. An outline of the steps:
as §1

On to `Cc1cc(=O)oc2cc(O)c3c4c(oc3c12)CCCC4`, for which the Activity result in the data set filed under Cavia porcellus [1] was “Not Active”. Besides, the 50% inhibitory concentration (IC50) in the data set with HL-60 [2], in the data set with HeLa [3], in the data set with HL-60 [4] and with HeLa [5] was more than 20 µM each time.

As for `COc1c2occc2cc2ccc(=O)oc12` [METHOXSALEN], in the data set on Cavia porcellus [6], the outcome was Active. Besides, the IC50 in the data set on HL-60 [4] and in the data set with HeLa [5] was more than 20 µM each time.

As for `Cc1cc(=O)oc2cc(OCCCN(C)C)c3c4c(oc3c12)CCCC4`, in the data set listed under Cavia porcellus [1], the Activity entry is recorded as “Not Active”. The IC50 (as a rule, the point on the concentration scale where inhibition reaches its midpoint) is 0.61 µM in the data set on HL-60 [2], 0.4 µM in the data set on HeLa [3], 7.9 µM in the data set on HL-60 [4] and more than 20 µM with HeLa [5].

In the case of `Cc1cc(=O)oc2cc(O)c3c4ccccc4oc3c12`, the Activity result in the data set listed under Cavia porcellus [1] is “Not Active”. Moreover, the IC50 in the data set on HL-60 [2], in the data set with HeLa [3], in the data set on HL-60 [4] and in the data set with HeLa [5] was more than 20 µM in each case.

Consider `Cc1cc(=O)oc2cc(OCCCN(C)C)c3c4ccccc4oc3c12`, for which the half-inhibitory concentration (IC50) in the data set on HL-60 [2] amounted to 0.0105 µM; with HeLa [3] it was 0.0043 µM; with HL-60 [4], 0.48 µM; with HeLa [5], 3.5 µM. Further, in data set [7], the inhibition result was “Dose-dependent effect”. For the same compound, the values for the Activity entry in the data set with Cavia porcellus [6] and in the data set listed under Cavia porcellus [8] were “Active” and “Not Active”, respectively.

As to `COc1cc2oc(=O)cc(C)c2c2oc3c(c12)CCCC3`, in the data set filed under Cavia porcellus [1], the Activity entry is recorded as “Not Active”. For the same compound, the half-inhibitory concentration (IC50) in the data set on HL-60 [2], in the data set on HeLa [3], in the data set with HL-60 [4] and with HeLa [5] was more than 20 µM throughout.

Consider `COc1cc2oc(=O)cc(C)c2c2oc3ccccc3c12`, for which the Activity entry in the data set filed under Cavia porcellus [1] was “Not Active”. Besides, the concentration for half-maximal inhibition (IC50) in the data set on HL-60 [2], in the data set on HeLa [3], in the data set with HL-60 [4] and in the data set with HeLa [5] was more than 20 µM each time.
